Test results taken from ChEMBL document CHEMBL3785029, “Synthesis and Characterization of Fatty Acid Conjugates of Niacin and Salicylic Acid” (J Med Chem, 2016).
Values belong to the molecule of their own block, whether it stands above or below them. Calls of active or inactive are those of the source. The calls are words filed in the database; no cut-off is given here.

What was measured:
[1] = Drug uptake in Sprague-Dawley rat muscle at 300 mg/kg, po administered for 7 days measured 4 hrs post dose on day 7; type: ADME, organism-based, Muscle tissue; details: read-out: Drug uptake
How it was run: (§1)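 Male Sprague Dawley rats, groups of 4, dosed orally at 300 mg/kg once daily for 14 days. Animals killed on days 1, 3, 7 and 14, with plasma, brain, epididymal fat, liver and muscle taken 4 hr after dosing. Parent, salicylic acid and salicyluric acid were measured.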

[2] = test system: Rattus norvegicus; assay: AUClast in Sprague-Dawley rat assessed as salicyluric acid at 300 mg/kg, po measured up to 24 hrs post dose; type: ADME, organism-based; set-up: time < 24 hr, dose 300 mg/kg, route oral; details: in vivo
How it was run: (§2)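 Single oral dose of 300 mg/kg to Sprague Dawley rats. Plasma collected at 0, 0.5, 1, 2, 4, 8 and 24 hr. Analytes were the parent, the salicylate-linker and linker-DHA metabolites, salicylic acid and salicyluric acid; Cmax and AUClast derived.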

[3] = test system: Liver; assay: Drug metabolism in Sprague-Dawley rat liver assessed as salicyluric acid formation at 300 mg/kg, po administered for 7 days measured 4 hrs post dose on day 7; type: ADME, organism-based; details: in vivo; how it was run: as §1
[4] = test system: Liver; assay: Drug uptake in Sprague-Dawley rat liver at 300 mg/kg, po administered for 14 days followed by 7 day washout cycle measured on day 21; type: ADME, organism-based; details: in vivo
[5] = test system: Brain; assay: Drug metabolism in Sprague-Dawley rat brain assessed as salicyluric acid formation at 300 mg/kg, po administered for 7 days measured 4 hrs post dose on day 7; type: ADME, organism-based; details: in vivo; how it was run: as §1
[6] = test system: Muscle tissue; assay: Drug metabolism in Sprague-Dawley rat muscle assessed as salicyluric acid formation at 300 mg/kg, po administered for 14 days followed by 7 day washout cycle measured on day 21; type: ADME, organism-based; details: in vivo
[7] = test system: Brain; assay: Drug uptake in Sprague-Dawley rat brain at 300 mg/kg, po administered for 14 days followed by 7 day washout cycle measured on day 21; type: ADME, organism-based; details: in vivo
[8] = Drug metabolism in Sprague-Dawley rat epididymal fat assessed as salicylic acid formation at 300 mg/kg, po administered for 7 days measured 4 hrs post dose on day 7; type: ADME, organism-based, Epididymal fat pad; details: in vivo; how it was run: as §1
[9] = Cmax in Sprague-Dawley rat at 300 mg/kg, po measured up to 24 hrs post dose; type: ADME, organism-based; set-up: dose 300 mg/kg, route oral; details: in vivo; how it was run: as §2
[10] = test system: Plasma; assay: Drug metabolism in Sprague-Dawley rat plasma assessed as salicyluric acid formation at 300 mg/kg, po administered for 14 days followed by 7 day washout cycle measured on day 21; type: ADME, organism-based; details: in vivo
[11] = test system: Brain; assay: Drug metabolism in Sprague-Dawley rat brain assessed as salicyluric acid formation at 300 mg/kg, po administered for 14 days followed by 7 day washout cycle measured on day 21; type: ADME, organism-based; details: in vivo
[12] = test system: Plasma; assay: Drug metabolism in Sprague-Dawley rat plasma assessed as salicylic acid formation at 300 mg/kg, po administered for 7 days measured 4 hrs post dose on day 7; type: ADME, organism-based; details: in vivo; how it was run: as §1
[13] = test system: Liver; assay: Drug metabolism in Sprague-Dawley rat liver assessed as salicylic acid formation at 300 mg/kg, po administered for 14 days followed by 7 day washout cycle measured on day 21; type: ADME, organism-based; details: in vivo
[14] = test system: Plasma; assay: Drug metabolism in Sprague-Dawley rat plasma assessed as salicylic acid formation at 300 mg/kg, po measured up to 24 hrs post dose; type: ADME, organism-based; details: in vivo; how it was run: as §2
[15] = Drug uptake in Sprague-Dawley rat intestine at 300 mg/kg, qd administered through oral gavage for 7 days measured 2 hrs post last dose by LC/MS/MS analysis; type: ADME, organism-based; details: read-out: Drug uptake
[16] = test system: Rattus norvegicus; assay: Cmax in jugular vein cannulated Sprague-Dawley rat assessed as N-(2-aminoethyl)nicotinamide at 30 mg/kg, po measured up to 140 mins; type: ADME, organism-based; set-up: dose 30 mg/kg, route oral; details: in vivo
How it was run: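 Sprague Dawley rats surgically fitted with indwelling jugular vein and portal vein cannulas; oral dosing, then serial blood draws from both portal and jugular veins at 10, 20, 40 min and 1, 2, 4, 6 hr post dose; plasma analysed for parent and metabolites by LC/MS/MS.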

[17] = test system: Mus musculus; assay: Inhibition of VLDL cholesterol levels in po dosed ApoE*3-Leiden mouse plasma administered for 16 weeks; type: functional, organism-based
How it was run: (§3)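 Transgenic ApoE*3-Leiden mice on high-cholesterol Western-type diet dosed over 16 weeks; plasma PCSK9, total cholesterol, triglycerides and lipoprotein profile (VLDL, LDL) assessed at study end.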

[18] = test system: Plasma; assay: Metabolic stability in human plasma at 5 uM up to 2 hrs by LC-MS-MS analysis; type: ADME, cell-free
How it was run: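 Plasma from each species diluted to 50% with 0.05 M PBS pH 7.4 and prewarmed to 37 °C; compound added at 5 µM final (from DMSO stock diluted in MeOH); triplicate incubations at 37 °C, sampled at 0, 30, 60, 120 min, quenched with acetonitrile containing internal standard, centrifuged, analysed by LC/MS/MS.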

[19] = test system: Mus musculus; assay: Inhibition of LDL cholesterol levels in po dosed ApoE*3-Leiden mouse plasma administered for 16 weeks; type: functional, organism-based; how it was run: as §3
[20] = test system: Intestine; assay: Drug metabolism in Sprague-Dawley rat intestine assessed as nicotinuric acid formation at 300 mg/kg, qd administered through oral gavage for 7 days measured 2 hrs post last dose by LC/MS/MS analysis; type: ADME, organism-based; details: in vivo
[21] = test system: Rattus norvegicus; assay: AUClast in Sprague-Dawley rat assessed as nicotinuric acid at 100 mg/kg, po administered as single dose measured up to 6 hrs post dose by LC/MS/MS analysis; type: ADME, organism-based; set-up: dose 100 mg/kg, time < 6 hr, route oral; details: in vivo
How it was run: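 Single oral dose to Sprague Dawley rats; plasma collected at 0.25, 0.5, 1, 2, 4 and 6 hr; analytes in plasma quantified by LC/MS/MS.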

[22] = test system: Intestine; assay: Drug metabolism in Sprague-Dawley rat intestine assessed as niacin formation at 300 mg/kg, qd administered through oral gavage for 7 days measured 2 hrs post last dose by LC/MS/MS analysis; type: ADME, organism-based; details: in vivo
[23] = test system: Plasma; assay: Drug metabolism in Sprague-Dawley rat plasma assessed as linker EPA metabolite (5Z,8Z,11Z,14Z,17Z)-N-(2-aminoethyl)icosa-5,8,11,14,17-pentaenamide formation at 300 mg/kg, qd administered through oral gavage for 7 days measured 2 hrs post last dose by LC/MS/MS analysis; type: ADME, organism-based; details: in vivo

concentration at 4 h [1]: 425 ng/g
AUClast [2]: 2.937 µg·h/mL
Drug metabolism [3]: 506.48 ng/g
Drug uptake [4]: Not Active
Drug metabolism [5]: 114.43 ng/g
Drug metabolism [6]: metabolite_notdetected
Drug uptake [7]: Not Active
Drug metabolism [8]: 65.03 ng/g
Cmax [9]: 0.477 µg/mL
Drug metabolism [10]: metabolite_notdetected
Drug metabolism [11]: metabolite_notdetected
Drug metabolism [12]: 154.2 ng/mL
Drug metabolism [13]: metabolite_notdetected
Drug metabolism [14]: metabolite_detected
SMILES: CC/C=C\C/C=C\C/C=C\C/C=C\C/C=C\C/C=C\CCC(=O)NCCNC(=O)c1ccccc1O [EDASALONEXENT]

SMILES: CC/C=C\C/C=C\C/C=C\C/C=C\C/C=C\CCCC(=O)NCCNC(=O)c1cccnc1
concentration at 2 h [15]: 6750 ng/g
Cmax [16]: 0.336 µg/mL
inhibition [17]: Active
Stability [18]: Stable
inhibition [19]: Active
Drug metabolism [20]: 1387 ng/g
AUClast [21]: 3.484 µg·h/mL
Drug metabolism [22]: 279 ng/g
Drug metabolism [23]: 1.1 ng/mL
